Reference: article PMC8926318 (Iranian Journal of Biotechnology, 2021)

Assays:
[1] = tested on: HepG2 (human liver cancer cell line); experiment: MTT cell viability assay, HepG2; format: cell-based; details: HepG2 cells, 48 h, only at the highest concentration (1000 µM); for inhibitory activity compared with ciprofloxacin (in words): Fig. 3; for viability inhibition compared with the triazole compound (in words): Fig. 5
How it was run: (§1)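 Cells kept in RPMI1640 with 10% FBS, penicillin and streptomycin (100 µg.mL-1 each) at 37 °C, 5% CO2. Plated at 10⁴ cells/well for 24 h, then given test compound at 10, 100 or 1000 µM for 48 h. MTT (5 mg.mL-1 in PBS) added for 4 h at 37 °C. Formazan dissolved in DMSO for 20 min, read at 570 nm. At least triplicate; one-way ANOVA with Tukey post hoc.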

human colorectal cells = details: cited from earlier work
[2] = tested on: LNCaP (human prostatic carcinoma cell line); experiment: MTT cell viability assay, LNCaP; format: cell-based; details: LNCaP cells, 48 h, 1000 µM, p<0.01
How it was run: as §1

human fibrosarcoma cells = details: by inducing apoptosis; cited from earlier work

| Substance | inhibitory activity compared with ciprofloxacin (in words) [1] | viability inhibition compared with the triazole compound (in words) [1] | further results |
| --- | --- | --- | --- |
| ciprofloxacin-LSGNK [Cipro-C1] | more inhibitory activity | – | – |
| triazole-LSGNK [triazole-C1] | – | noticeable viable inhibition | – |
| LSGNK [C1] | – | – | anti-proliferative activity (in words) (human colorectal cells): anti-proliferative agent |
| triazole-YIGSR [triazole-C2] | – | noticeable viable inhibition | toxicity compared with unconjugated congener (in words) [2]: more significant |
| YIGSR [C2] | – | – | effect on tumor growth and metastasis (in words) (human fibrosarcoma cells): inhibitory effect on tumor growth and metastasis |
| ciprofloxacin-YIGSR [Cipro-C2] | more inhibitory activity | – | – |
